Assay [1] concerns the target T1, 5-hydroxytryptamine receptor 7 (Homo sapiens, UniProt P34969). The experiment in a line: Displacement of [3H]5-HT from human 5-HT7 receptor expressed in HEK293 cells after 30 mins by microbeta counting analysis. The class given is cell-based.
The target in assay [2] is T1, 5-hydroxytryptamine receptor 7. The assay is described as follows: Displacement of [3H]5-HT from human 5-HT7 receptor expressed in HEK293 cells at 10^-6 mol/L after 30 mins by microbeta counting analysis. The format is cell-based. In outline:
(§1)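 Membranes incubated 30 min at 25 °C with 5 nmol/L [3H]5-HT in 50 mM Tris-HCl pH 7.4 containing pargyline, CaCl2 and ascorbic acid, with the test compound at a single fixed concentration. Non-specific binding with 100 µM cold 5-HT; separation by filtration; result reported as % displacement.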
For orientation: In a radioligand displacement assay an active substance lowers the binding of a labelled ligand.

Assay [3] has the same target. The experiment in a line: Displacement of [3H]5-HT from human 5-HT7 receptor expressed in HEK293 cells at 10^-5 mol/L after 30 mins by microbeta counting analysis. The format is cell-based. Put shortly: as §1
For assay [4], the target named is 5-hydroxytryptamine receptor 4 (Homo sapiens) (UniProt Q13639). The assay is described as follows: Binding affinity to human recombinant 5-HT4E receptor expressed in CHO cells at 1 uM after 30 mins by radioligand displacement assay relative to control. The format is cell-based.
Sequence of 5-hydroxytryptamine receptor 4 (Homo sapiens) (Q13639 whole entry): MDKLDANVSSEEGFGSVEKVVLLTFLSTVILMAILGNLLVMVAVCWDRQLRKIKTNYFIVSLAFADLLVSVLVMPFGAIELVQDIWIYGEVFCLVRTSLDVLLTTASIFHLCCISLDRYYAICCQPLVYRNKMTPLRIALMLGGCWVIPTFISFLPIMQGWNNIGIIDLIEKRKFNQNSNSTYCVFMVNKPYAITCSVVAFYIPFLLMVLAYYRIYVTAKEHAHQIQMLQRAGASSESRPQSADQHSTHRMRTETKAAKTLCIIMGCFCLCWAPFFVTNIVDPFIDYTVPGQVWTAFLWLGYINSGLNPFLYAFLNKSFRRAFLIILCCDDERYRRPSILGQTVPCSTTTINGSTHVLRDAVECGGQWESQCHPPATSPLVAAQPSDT
Assay [5] has as its target 5-hydroxytryptamine receptor 2A (Homo sapiens) (UniProt P28223). The assay is described as follows: Binding affinity to human recombinant 5-HT2A receptor expressed in HEK293 cells at 1 uM by radioligand displacement assay relative to control. The class given is cell-based.
In assay [6] the target is 5-hydroxytryptamine receptor 1D (Rattus norvegicus) (UniProt P28565). The experiment in a line: Binding affinity to rat recombinant 5-HT1D receptor expressed in CHO cells at 1 uM by radioligand displacement assay relative to control. The format is cell-based.
Sequence of 5-hydroxytryptamine receptor 1D (Rattus norvegicus) (P28565 whole entry): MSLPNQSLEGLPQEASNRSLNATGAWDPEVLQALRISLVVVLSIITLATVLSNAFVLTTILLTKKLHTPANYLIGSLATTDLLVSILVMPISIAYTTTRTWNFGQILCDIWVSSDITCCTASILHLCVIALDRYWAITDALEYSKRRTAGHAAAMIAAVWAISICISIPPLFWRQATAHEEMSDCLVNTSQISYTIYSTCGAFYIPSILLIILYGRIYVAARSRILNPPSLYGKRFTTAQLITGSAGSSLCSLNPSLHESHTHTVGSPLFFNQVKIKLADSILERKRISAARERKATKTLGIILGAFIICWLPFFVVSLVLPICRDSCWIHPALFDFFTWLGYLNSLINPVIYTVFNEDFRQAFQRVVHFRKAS
Assay [7] has as its target T1, 5-hydroxytryptamine receptor 7. The experiment in a line: Binding affinity to human recombinant 5-HT7 receptor expressed in CHO cells after 30 mins by radioligand displacement assay. The class given is cell-based. In outline:
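Membranes from receptor-expressing cells harvested at 80% confluence, homogenised and pelleted at 48,000 × g for 90 min, then protein-quantified by Bradford. Competition with 5 nmol/L [3H]5-HT and test compound for 30 min at 25 °C in 50 mM Tris-HCl pH 7.4 containing pargyline, 4 mmol/L CaCl2 and 0.05% ascorbic acid. Non-specific binding measured with excess cold 5-HT; bound radioligand separated by filtration. Ki derived from IC50 by Cheng-Prusoff; mean of four determinations in duplicate.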

For assay [8], the target named is 5-hydroxytryptamine receptor 2B (Homo sapiens) (UniProt P41595). The experiment in a line: Binding affinity to human recombinant 5-HT2B receptor expressed in CHO cells at 1 uM by radioligand displacement assay relative to control. The class given is cell-based.
Sequence of 5-hydroxytryptamine receptor 2B (Homo sapiens) (P41595 whole entry): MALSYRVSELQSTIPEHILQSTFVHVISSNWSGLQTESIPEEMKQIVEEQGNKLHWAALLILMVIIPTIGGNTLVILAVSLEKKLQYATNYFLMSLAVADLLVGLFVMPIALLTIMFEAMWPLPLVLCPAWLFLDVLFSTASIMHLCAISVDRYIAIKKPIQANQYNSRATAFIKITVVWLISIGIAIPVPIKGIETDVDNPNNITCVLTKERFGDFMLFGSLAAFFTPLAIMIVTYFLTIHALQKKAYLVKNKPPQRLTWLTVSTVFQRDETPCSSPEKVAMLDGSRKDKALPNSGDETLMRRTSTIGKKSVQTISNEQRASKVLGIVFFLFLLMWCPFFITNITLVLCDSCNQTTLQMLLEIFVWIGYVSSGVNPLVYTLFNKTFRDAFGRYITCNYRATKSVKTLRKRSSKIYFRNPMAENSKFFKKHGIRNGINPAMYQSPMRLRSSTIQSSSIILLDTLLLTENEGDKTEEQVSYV
Assay [9] has as its target 5-hydroxytryptamine receptor 5A (Homo sapiens) (UniProt P47898). The experiment in a line: Displacement of [3H]LSD from human recombinant 5-HT5A receptor expressed in HEK293 cells at 1 uM after 120 mins by scintillation counting analysis relative to control. The class given is cell-based.
Assay [10] addresses T2, 5-hydroxytryptamine receptor 3A (Homo sapiens) (UniProt P46098).
T2 sequence (whole entry): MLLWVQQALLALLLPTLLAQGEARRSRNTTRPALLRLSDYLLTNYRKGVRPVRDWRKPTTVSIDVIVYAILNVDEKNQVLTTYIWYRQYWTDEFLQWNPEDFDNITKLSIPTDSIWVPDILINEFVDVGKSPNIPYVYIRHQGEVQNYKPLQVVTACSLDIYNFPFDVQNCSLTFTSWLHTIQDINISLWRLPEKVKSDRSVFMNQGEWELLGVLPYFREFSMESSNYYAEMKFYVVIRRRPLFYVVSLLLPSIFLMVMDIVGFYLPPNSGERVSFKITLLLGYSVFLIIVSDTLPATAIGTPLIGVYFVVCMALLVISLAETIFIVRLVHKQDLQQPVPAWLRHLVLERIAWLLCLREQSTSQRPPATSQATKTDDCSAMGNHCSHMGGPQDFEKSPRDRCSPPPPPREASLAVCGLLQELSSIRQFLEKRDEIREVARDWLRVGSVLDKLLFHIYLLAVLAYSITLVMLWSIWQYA
The experiment in a line: Binding affinity to human 5-HT3 receptor at 1 uM by radioligand displacement assay relative to control.

Assay [11] concerns the target 5-hydroxytryptamine receptor 6 (Homo sapiens) (UniProt P50406). The experiment in a line: Binding affinity to human recombinant 5-HT6 receptor expressed in CHO cells at 1 uM after 30 mins by radioligand displacement assay relative to control. The class given is cell-based.
Assay [12] deals with 5-hydroxytryptamine receptor 1B (Homo sapiens) (UniProt P28222). The experiment in a line: Binding affinity to recombinant human 5-HT1B receptor expressed in CHO cells at 1 uM by radioligand displacement assay relative to control. The class given is cell-based.
Sequence of 5-hydroxytryptamine receptor 1B (Homo sapiens) (P28222 whole entry): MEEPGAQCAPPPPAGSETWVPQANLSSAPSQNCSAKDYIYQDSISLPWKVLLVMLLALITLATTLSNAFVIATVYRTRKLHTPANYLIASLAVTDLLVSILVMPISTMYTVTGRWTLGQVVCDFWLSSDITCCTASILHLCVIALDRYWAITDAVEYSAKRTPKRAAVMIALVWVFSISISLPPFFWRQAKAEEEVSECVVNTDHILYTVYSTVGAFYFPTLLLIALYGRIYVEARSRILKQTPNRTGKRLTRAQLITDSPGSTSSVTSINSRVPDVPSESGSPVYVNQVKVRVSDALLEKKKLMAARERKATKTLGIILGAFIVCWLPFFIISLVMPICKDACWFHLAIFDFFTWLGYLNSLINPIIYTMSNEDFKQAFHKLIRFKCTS
The target in assay [13] is T3, 5-hydroxytryptamine receptor 1A (Homo sapiens) (UniProt P08908).
T3 sequence (whole entry): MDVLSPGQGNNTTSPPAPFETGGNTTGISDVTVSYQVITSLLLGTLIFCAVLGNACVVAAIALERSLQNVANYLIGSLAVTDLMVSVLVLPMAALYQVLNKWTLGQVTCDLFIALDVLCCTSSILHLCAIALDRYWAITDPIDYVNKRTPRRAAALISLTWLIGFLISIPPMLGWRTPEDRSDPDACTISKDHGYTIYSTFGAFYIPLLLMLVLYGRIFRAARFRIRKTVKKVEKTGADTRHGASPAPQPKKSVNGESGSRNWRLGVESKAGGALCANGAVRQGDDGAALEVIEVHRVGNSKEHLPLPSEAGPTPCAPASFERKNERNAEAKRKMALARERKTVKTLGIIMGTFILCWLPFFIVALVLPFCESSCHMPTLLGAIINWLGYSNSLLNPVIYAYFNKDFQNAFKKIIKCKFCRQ
The experiment in a line: Displacement of [3H]-8-OH-DPAT from human recombinant 5-HT1A receptor expressed in HEK293 cells at 1 uM by scintillation counting analysis relative to control. The class given is cell-based.

Assay [14] concerns the target T4, 5-hydroxytryptamine receptor 2C (Homo sapiens) (UniProt P28335).
T4 sequence (whole entry): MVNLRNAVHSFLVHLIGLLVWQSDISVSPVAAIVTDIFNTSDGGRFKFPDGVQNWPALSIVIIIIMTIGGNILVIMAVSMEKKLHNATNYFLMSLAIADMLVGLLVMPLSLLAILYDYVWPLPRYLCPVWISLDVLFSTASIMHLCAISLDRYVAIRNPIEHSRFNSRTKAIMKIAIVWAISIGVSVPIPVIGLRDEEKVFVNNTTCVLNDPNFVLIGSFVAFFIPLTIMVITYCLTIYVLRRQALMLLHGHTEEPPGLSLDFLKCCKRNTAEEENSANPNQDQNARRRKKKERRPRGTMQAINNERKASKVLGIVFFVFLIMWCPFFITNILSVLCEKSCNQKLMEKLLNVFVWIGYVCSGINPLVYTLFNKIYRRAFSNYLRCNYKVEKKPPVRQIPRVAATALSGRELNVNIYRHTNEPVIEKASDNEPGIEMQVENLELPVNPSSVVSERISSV
The experiment in a line: Binding affinity to human recombinant 5-HT2C receptor expressed in HEK293 cells at 1 uM after 30 mins by radioligand displacement assay relative to control. The class given is cell-based.

In assay [15] the target is T1, 5-hydroxytryptamine receptor 7. The experiment in a line: Antagonist activity at human 5-HT7 receptor expressed in CHO cells assessed as residual 5-HT-stimulated cAMP accumulation at 1 uM relative to control. A general note: cAMP levels reflect the balance of adenylyl cyclase and phosphodiesterase activity.

T1 sequence (P34969 whole entry): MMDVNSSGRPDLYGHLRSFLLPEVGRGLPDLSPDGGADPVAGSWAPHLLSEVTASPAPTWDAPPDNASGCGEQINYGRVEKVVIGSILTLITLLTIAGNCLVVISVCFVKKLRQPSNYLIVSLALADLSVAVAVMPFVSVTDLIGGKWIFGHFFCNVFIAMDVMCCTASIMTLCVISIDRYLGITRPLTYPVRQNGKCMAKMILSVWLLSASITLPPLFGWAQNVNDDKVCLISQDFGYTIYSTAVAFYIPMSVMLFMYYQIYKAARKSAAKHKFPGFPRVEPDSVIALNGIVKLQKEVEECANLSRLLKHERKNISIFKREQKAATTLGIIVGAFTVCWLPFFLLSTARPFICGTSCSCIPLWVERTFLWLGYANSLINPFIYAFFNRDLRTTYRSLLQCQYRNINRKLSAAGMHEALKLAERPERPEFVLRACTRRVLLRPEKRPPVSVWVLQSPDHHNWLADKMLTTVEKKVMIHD
Sequence of 5-hydroxytryptamine receptor 5A (Homo sapiens) (P47898 whole entry): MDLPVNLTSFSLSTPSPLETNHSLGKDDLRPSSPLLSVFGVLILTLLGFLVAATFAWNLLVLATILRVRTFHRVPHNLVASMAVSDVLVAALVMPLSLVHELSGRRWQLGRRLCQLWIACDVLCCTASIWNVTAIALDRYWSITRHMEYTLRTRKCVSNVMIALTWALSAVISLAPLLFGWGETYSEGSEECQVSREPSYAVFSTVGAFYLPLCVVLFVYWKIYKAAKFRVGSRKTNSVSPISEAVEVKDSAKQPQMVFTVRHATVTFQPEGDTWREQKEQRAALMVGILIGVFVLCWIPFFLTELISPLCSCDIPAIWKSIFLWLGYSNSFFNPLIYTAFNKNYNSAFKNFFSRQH
Sequence of 5-hydroxytryptamine receptor 2A (Homo sapiens) (P28223 whole entry): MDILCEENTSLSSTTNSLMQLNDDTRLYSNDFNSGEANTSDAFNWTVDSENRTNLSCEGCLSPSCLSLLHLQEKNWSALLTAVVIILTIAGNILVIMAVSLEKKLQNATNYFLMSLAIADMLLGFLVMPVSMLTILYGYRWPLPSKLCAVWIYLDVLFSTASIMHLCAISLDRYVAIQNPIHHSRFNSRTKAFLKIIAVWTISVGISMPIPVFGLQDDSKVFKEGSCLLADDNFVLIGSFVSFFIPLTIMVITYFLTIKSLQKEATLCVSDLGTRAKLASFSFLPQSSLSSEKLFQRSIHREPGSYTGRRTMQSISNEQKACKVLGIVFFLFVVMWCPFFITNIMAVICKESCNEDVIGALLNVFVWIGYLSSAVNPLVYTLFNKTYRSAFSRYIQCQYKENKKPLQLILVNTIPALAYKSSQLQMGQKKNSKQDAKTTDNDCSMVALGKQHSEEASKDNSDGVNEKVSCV
Sequence of 5-hydroxytryptamine receptor 6 (Homo sapiens) (P50406 whole entry): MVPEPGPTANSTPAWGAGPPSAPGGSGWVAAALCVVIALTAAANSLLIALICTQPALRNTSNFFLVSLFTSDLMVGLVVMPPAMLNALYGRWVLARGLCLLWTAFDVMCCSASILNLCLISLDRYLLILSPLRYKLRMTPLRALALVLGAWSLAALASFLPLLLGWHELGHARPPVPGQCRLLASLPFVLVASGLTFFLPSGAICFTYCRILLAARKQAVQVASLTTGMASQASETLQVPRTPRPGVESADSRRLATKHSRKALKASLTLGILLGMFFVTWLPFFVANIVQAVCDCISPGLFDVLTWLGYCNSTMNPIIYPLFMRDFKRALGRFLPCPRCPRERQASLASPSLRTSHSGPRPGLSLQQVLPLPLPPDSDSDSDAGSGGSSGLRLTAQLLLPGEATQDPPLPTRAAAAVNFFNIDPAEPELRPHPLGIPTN

`CN(CCN1CCN(c2ccccc2)CC1)c1cccc(O)c1` came in with an inhibition constant (Ki) in assay [1] of 161 nM.

As to `CN(CCN1CCN(c2ccccc2)CC1)c1cccc([N+](=O)[O-])c1`, the Ki in [1] is 332 nM.

As to `CCN(CCCCCCN1CCN(c2ccccc2)CC1)c1cccc(O)c1`, the affinity in assay [1], expressed as Ki, was 191 nM.

In turn, `CN(CCCCCCN1CCN(c2cccc(C(F)(F)F)c2)CC1)c1cccc(O)c1` came in with an inhibition constant (Ki) in assay [1] of 95.6 nM.

On to `Oc1cccc(N(CCCN2CCN(c3ccccc3)CC2)Cc2ccccc2)c1`, for which, in assay [1], the Ki amounted to 92.5 nM.

As to `CN(CCN1CCN(c2ccccc2)CC1)c1cccc(N)c1`, the inhibition came to 40% in assay [2] and 85% in assay [3].

As to `Cc1cccc(N(C)CCCN2CCN(c3ccccc3)CC2)c1`, in assay [1], the affinity, expressed as Ki, was 84.8 nM.

`CCCN(CCCN1CCN(c2ccccc2)CC1)c1cccc(O)c1` yielded a Ki in assay [1] of 20.8 nM.

In assay [1], `O=S(=O)(c1ccccc1)N(CCCN1CCN(c2ccccc2)CC1)c1cccc(O)c1` gave a Ki of 12.1 nM.

For the molecule `Oc1ccc2[nH]cc(CCN3CCN(c4cccc5ccccc45)CC3)c2c1`, the inhibition in assay [4] was determined as 7%; in assay [5], 100%; in [6], 99%; in assay [8], 98%; in assay [9], 94%; in assay [10], 15%. For the same molecule, the inhibition in [11] was 76%; in assay [12], 74%; in [13], 100%; in assay [14], 98%. For the same molecule, the inhibitory constant (Ki) in assay [7] and in assay [1] was 11.6 nM each time.

`Oc1cccc(NCCCN2CCN(c3ccccc3)CC2)c1`: the Ki in assay [1] came out at 10.1 nM.

In turn, `Cc1[nH]c2ccc(O)cc2c1CCN1CCN(c2cccc3ccccc23)CC1` displayed a Ki in [1] of 12.8 nM.

`Oc1cccc(OCCN2CCN(c3ccccc3)CC2)c1`: the inhibition in assay [2] was determined as 21%; in [3], 42%.

Regarding `CN(CCCN1CCN(c2ccccc2)CC1)c1cccc(NS(C)(=O)=O)c1`, the Ki in assay [1] came to 39.6 nM.

Consider `CN(CCN1CCN(c2ccccc2)CC1)c1cccc(NS(C)(=O)=O)c1`, for which, in [15], the % serotonin response was determined as 48%. In addition, affinity in assay [1] was put at a Ki of 57 nM.

Molecule `CN(CCCN1CCC(N(c2ccccc2)c2ccccc2)CC1)c1cccc(O)c1` returned an inhibition constant (Ki) in assay [1] of 310 nM.

Regarding `OCc1cccc(NCCCN2CCN(c3ccccc3)CC2)c1`, the Ki in assay [1] came to 109 nM.

In [1], `CN(CCCN1CCN(c2ccccc2)CC1)c1cccc(F)c1` registered a Ki of 112 nM.

`Oc1ccc2[nH]cc(CCN3CCN(c4ccccc4)CC3)c2c1`: the inhibition in assay [4] came to 17%; in assay [5], 97%; in assay [6] it was 60%; in [8], 98%; in [9] it was 56%; in assay [10], 1%. In addition, the inhibition in [11] is 18%; in [12], 11%; in assay [13] it was 95%; in assay [14], 66%. The Ki in [7] and in assay [1] was 63.1 nM each time.

As to `CN(CCCN1CCN(c2ccccc2)CC1)c1cccc(Br)c1`, the Ki in [1] turned out to be 161 nM.

In assay [1], `Oc1cccc(N(CCCN2CCN(c3ccccc3)CC2)c2ccccc2)c1` yielded a Ki of 90.1 nM.

Take `CCc1[nH]c2ccc(O)cc2c1CCN1CCN(c2cccc3ccccc23)CC1`: the Ki in assay [1] is 6.6 nM.

Consider `O=Cc1cccc(NCCCN2CCN(c3ccccc3)CC2)c1`, for which the Ki in [1] was 13.2 nM.

In assay [1], `Oc1cccc(NCCN2CCN(c3ccccc3)CC2)c1` came in with a Ki of 252 nM.

`NC(=O)c1cccc(NCCCN2CCN(c3ccccc3)CC2)c1` yielded a Ki in assay [1] of 63.3 nM.

On to `CN(CCCN1CCN(c2ccc3ccccc3c2)CC1)c1cccc(O)c1`, for which the Ki in [1] is 434 nM.

As for `CN(CCCCCCN1CCN(c2cccc3ccccc23)CC1)c1cccc(O)c1`, in assay [1], affinity was put at a Ki of 39.4 nM.

With `CN(CCN1CCN(Cc2ccccc2)CC1)c1cccc(O)c1`, the inhibition in assay [2] was determined as 42%; in [3], 82%.

The molecule `Oc1cccc2c1CC(N1CCN(c3ccccc3)CC1)CC2` (racemic) had a Ki in [1] of 81.4 nM.

On to `Oc1cccc(CCCCN2CCN(c3ccccc3)CC2)c1`, for which, in [1], affinity was put at a Ki of 3.1 nM.

For the molecule `CN(CCCCCCN1CCN(c2ccnc3cc(Cl)ccc23)CC1)c1cccc(O)c1`, the results for the inhibition in [2] and in [3] were 28% and 74%, respectively.

For `CN(CCCCCN1CCN(c2ccccc2)CC1)c1cccc(O)c1`, the % serotonin response in [15] was 69%. The molecule further gave an inhibition constant Ki in assay [1] of 16.7 nM.

As to `Oc1ccc2[nH]cc(CCN3CCN(c4cccc(-c5ccccc5)c4)CC3)c2c1`, the inhibition in [2] stood at 42%; in [3], 88%.

In [1], `CN(CCCCCCN1CCC(c2ccccc2)CC1)c1cccc(O)c1` returned a Ki of 226 nM.

Take `CN(CCCCCCN1CCN(c2ccccc2)CC1)c1cccc(O)c1`: in assay [15], the % serotonin response stood at 56%. Besides, in assay [1], affinity was put at a Ki of 12 nM.

The molecule `CN(CCCN1CCN(c2ccccc2)CC1)c1cccc(Cl)c1` showed a Ki in [1] of 179 nM.

Regarding `Oc1cccc(N(CCCCCCN2CCN(c3ccccc3)CC2)Cc2ccccc2)c1`, the affinity in assay [1], expressed as Ki, was 138 nM.

With `COC(=O)c1cccc(NCCCN2CCN(c3ccccc3)CC2)c1`, affinity in assay [1] was put at a Ki of 77.9 nM.

As for `CN(CCCN1CCN(c2cccc3ccccc23)CC1)c1cccc(O)c1`, the inhibition constant Ki in assay [1] came to 2.9 nM.

Molecule `Oc1cccc(CCCN2CCN(c3ccccc3)CC2)c1` registered a Ki in [1] of 40 nM.

Turning to `CC(=O)Nc1cccc(N(C)CCCN2CCN(c3ccccc3)CC2)c1`, in [1], the inhibition constant Ki stood at 161 nM.

Regarding `CN(CCCN1CCC(c2ccccc2)(c2ccccc2)CC1)c1cccc(O)c1`, affinity in assay [1] was put at a Ki of 242 nM.

By Ki is commonly meant the dissociation constant of the complex between target and ligand, obtained from inhibition or displacement. Usually inhibition stands for the change of the read-out against control, counted positive when it falls.

(Values after ChEMBL document CHEMBL3259775, “Towards the development of 5-HT₇ ligands combining serotonin-like and arylpiperazine moieties” (Eur J Med Chem, 2014).)
